KCNK9 block = KCNK9 potassium channel inhibitors, primary screen, HEK293 cells, thallium flux; actives 1.2% (n = 310,000); B-score at 10 µM; AID 488922, 2010; Potassium channel subfamily K member 9 (Homo sapiens), Q9NPC2; FluxOR thallium flux fluorescence; hits give low values;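 active = ratio B-score over 3 SD below the library mean, with starting fluorescence within 5 SD of its mean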;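 note: negative B-score means less thallium flux so channel inhibition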
Target sequence (Q9NPC2 whole entry, looked up): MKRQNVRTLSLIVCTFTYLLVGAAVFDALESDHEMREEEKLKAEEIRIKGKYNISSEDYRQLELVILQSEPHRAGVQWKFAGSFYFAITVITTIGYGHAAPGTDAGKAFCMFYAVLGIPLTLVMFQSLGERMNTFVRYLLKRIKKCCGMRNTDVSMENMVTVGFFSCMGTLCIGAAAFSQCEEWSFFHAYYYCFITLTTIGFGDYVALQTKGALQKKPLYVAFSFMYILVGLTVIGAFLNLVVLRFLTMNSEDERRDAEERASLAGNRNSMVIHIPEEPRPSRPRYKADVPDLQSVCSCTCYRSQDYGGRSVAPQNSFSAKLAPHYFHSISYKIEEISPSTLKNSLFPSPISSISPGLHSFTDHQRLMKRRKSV
KCNQ1 inh = inhibitors of human KCNQ1 channel, primary screen, cell-based, thallium flux, high-throughput. Potassium voltage-gated channel subfamily KQT member 1 (Homo sapiens), P51787. CHO-K1 KCNQ1, FluxOR thallium flux fluorescence; hits give high values. B-score at 10 µM. actives 1.3% (n = 310,000). AID 2642, 2010;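 active = compounds whose thallium flux B-score, printed positive for inhibition, exceeds three library SD while starting fluorescence stays within three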;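 note: channel opened by potassium depolarization with thallium stimulus after 20 min compound exposure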
KCNQ1 act = potentiators or activators of KCNQ1 channel, primary screen, cell-based, thallium flux, high-throughput | Potassium voltage-gated channel subfamily KQT member 1 (Homo sapiens), P51787 | CHO-K1 KCNQ1, thallium flux FluxOR fluorescence; hits give high values | B-score at 10 µM | actives 0.35% (n = 310,000) | AID 2648, 2010;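 active = fluorescence ratio B-score, a plate-corrected score, at least three library SD, with initial intensity B-score within 5 SD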
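Test system: CHO-K1 cells stably expressing KCNQ1 / Medium: assay buffer / Also added: depolarizing K+/Tl+ stimulus, K2SO4 and Tl2SO4 each 12.5 mM in 5x stock / Incubation: 90 min dye loading and 20 min compound exposure, both at room temperature / Signal: thallium influx via FluxOR fluorescence, kinetic imaging / Evaluation: B score of baseline-normalized fluorescence ratio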
KCNK3 block = human KCNK3 channel inhibitors, primary screen, CHO cells, FluxOR thallium flux, B-score; Potassium channel subfamily K member 3 (Homo sapiens), O14649; FluxOR fluorescence; hits give low values; B-score at 10 µM; actives 0.84% (n = 340,000);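 active = B-score under library mean minus 4 SD, starting fluorescence ratio at most library mean plus 5 SD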;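 note: more negative B-score means stronger inhibition of thallium flux through KCNK3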
hERG rescue = hERG rescue from dofetilide block, primary screen, cell-based, CHO-hERG, FluxOR thallium flux, dofetilide IC70. Voltage-gated inwardly rectifying potassium channel KCNH2 (Homo sapiens), Q12809. dofetilide IC70 present. activation (rescue from dofetilide block), less the hit threshold, % at 10 µM. actives 0.51% (n = 310,000). AID 1511, 2009;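 active = activation above the mean of controls blocked by dofetilide plus 5 SD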;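 note: thallium influx through hERG after potassium depolarization seen as dye fluorescence rise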
Kir21 block = inhibitors of mouse Kir2.1 inward-rectifier potassium channel; HEK293-Kir2.1, FluxOR thallium flux fluorescence; hits give low values; B-score at 10 µM; actives 0.85% (n = 310,000); AID 1672, 2009;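 active = fluorescence ratio B-score at or below minus 3 SD of library scores, with starting-brightness B-score within 2 SD, cut at about -4.2 in these data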;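 note: channel flux triggered by added potassium and thallium sulfate stimulus; B-score of peak minus minimum fluorescence over baseline after thallium stimulus; more negative B-score means stronger Kir2.1 block with less thallium influx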
KCNQ1 block val = KCNQ1 potassium channel inhibitors, confirmation, cell-based, Tl flux, duplicate; actives 93% (n = 1,600); shares compounds with KCNQ1 inh; KCNQ1 cell line, FluxOR thallium flux fluorescence; inhibition, % at 10 µM;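 active = primary screen active, with duplicate mean exceeding buffer control mean plus 3 SD of buffer wells, cut at about 28% in these data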;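 note: 0% = buffer control ratio and 100% = XE991 inhibitor control ratio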
CHO KCNQ1 ctr = thallium flux effects in parental CHO cells, counter-screen for KCNQ1 inhibitor project, cell-based, Tl flux; AID 588366, 2011; fluorescence ratio (Tl flux) at 10 µM; parental CHO-K1, FluxOR thallium flux fluorescence ratio; hits give low values; zero means no signal rise above baseline; actives 21% (n = 1,600); shares compounds with KCNQ1 inh;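 active = mean of duplicate thallium-flux fluorescence ratios in parental host cells more than 5 SD below the buffer control mean, cut at about 0.38 in these data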;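 note: ratio is peak minus minimum fluorescence divided by baseline fluorescence; actives read low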
KCNQ1 ephys val = KCNQ1 channel inhibitors, confirmation, orthogonal assay, cell-based, automated electrophysiology; shares compounds with KCNQ1 inh; KCNQ1-CHO cells, automated patch clamp current; calls only at 10 µM; actives 20% (n = 490); AID 624120, 2012;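 active = KCNQ1 current drop exceeding 3 SD of negative control wells, seen in both duplicate runs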;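 note: steady state current during a 2 s step from -80 to +40 mV; negative values mean current inhibition and positive values mean potentiation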
KCNQ2 inh = KCNQ2 channel inhibition, selectivity assay for KCNQ1 inhibitor project, cell-based; shares compounds with KCNQ1 inh; KCNQ2 cells, FluxOR thallium flux fluorescence; inhibition, % at 10 µM; actives 71% (n = 1,600); AID 651746, 2012;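 active = mean percent inhibition of the KCNQ2 thallium signal more than 5 SD above the buffer-only control wells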;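 note: KCNQ2 expressed in CHO cells; 0% = buffer control wells and 100% = XE-991 inhibitor control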
KCNQ1 KCNE1 spec = KCNQ1/KCNE1 channel inhibition, selectivity assay for KCNQ1 inhibitor project, CHO-K1 cells, thallium flux, FluxOR | shares compounds with KCNQ1 inh | FluxOR thallium flux fluorescence | inhibition, % at 10 µM | actives 77% (n = 1,600);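 active = mean percent inhibition of duplicate wells above the buffer-only control mean plus 3 SD of those controls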;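 note: 0% = buffer only wells and 100% = XE-991 inhibitor control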
Numbers without * were called inactive; i = inactive; / = no result given; + = active, no number. Only some compounds are listed: those with a hit (about 3.7% of all), similar ones and a draw of the others.

SMILES	KCNK9 block	KCNQ1 inh	KCNQ1 act	KCNK3 block	hERG rescue	Kir21 block	KCNQ1 block val	CHO KCNQ1 ctr	KCNQ2 inh	KCNQ1 KCNE1 spec	others
COc1ccc(N(CC(=O)NCc2ccc(Cl)cc2)S(=O)(=O)c2c(C)n[nH]c2C)cc1	i	7*	i	i	-22	-0.03	58*	0.49	75%*	60%*
O=c1c2c(nc3n1CCCCC3)-c1ccccc1CC21CCCC1	i	8*	i	i	-1	0.56	122*	0.41	115%*	150%*	KCNQ1 ephys val=i
COc1ccc(OCC(=O)Nc2nccs2)cc1	i	7*	i	i	-17	0.12	0	0.49	i	i
Cc1ccc(C(=O)N2CCN(S(=O)(=O)c3ccc(C(C)C)cc3)CC2)s1	i	i	i	i	-18	-1.7	/	/	/	/
Cc1c(NC(=S)NC(=O)c2sc3ccccc3c2Cl)cccc1C(=O)O	i	i	i	i	0	0.82	/	/	/	/
C=CCn1c(SCC)nc2sc3c(c2c1=O)CCc1ccccc1-3	i	i	i	i	-10	0.33	/	/	/	/
CCN(CC)C(=O)Oc1ccc2c(c1)O/C(=C\c1ccco1)C2=O	i	i	i	i	-12	0.08	/	/	/	/
NCCC(=O)N1c2ccccc2Sc2ccc(Cl)cc21	i	7*	i	i	-8	-4.8*	72*	0.47	i	62%*
S=C(NCCCc1ccccc1)Nc1ccccc1Cl	i	7*	i	i	-22	-0.05	100*	0.62	61%*	38%*	KCNQ1 ephys val=i
Cc1nc2ccccc2c(=O)n1/N=C/c1ccco1	i	i	i	i	-1	-0.05	/	/	/	/
O=C(NCCOc1ccc(F)cc1)c1ccccc1SCc1ccccc1	i	7*	i	i	-25	-1.4	102*	0.48	106%*	169%*	KCNQ1 ephys val=+
CCOC(=O)c1c(-c2ccccc2)oc2ccc(OCC)cc12	i	6*	i	i	-5	0.49	70*	0.46	96%*	62%*
COc1ccc(NC2CCCN(C(=O)CCc3scnc3C)C2)cc1 (centres undefined)	i	i	i	i	-7	-0.22	/	/	/	/
Cc1ccc(C(C(=O)Nc2ccc(C(C)C)cc2)N(C)C(=O)c2ccc(=O)[nH]c2)cc1 (centres undefined)	i	i	i	i	-8	0.94	/	/	/	/
COc1ccc(S(=O)(=O)C(C#N)c2nc3ccccc3nc2N2CCCC(C)C2)cc1 (centres undefined)	i	9*	i	i	-13	0.01	124*	0.44	106%*	126%*	KCNQ1 ephys val=i
OCCn1cnc2c(SCc3ccccc3)ncnc21	/	/	/	i	/	/	/	/	/	/
CN(c1ccc(OC(=O)c2ccc(-n3cncn3)c([N+](=O)[O-])c2)cc1)S(=O)(=O)c1ccccc1	/	/	/	i	/	/	/	/	/	/
CCC/C(=N\NC(=O)c1ccco1)c1ccc(Cl)s1	i	i	i	i	-8	1	/	/	/	/
CC(C)(CNc1ccc([N+](=O)[O-])cc1Cl)N1CCOCC1	i	i	i	i	-3	1.5	/	/	/	/
CC(=O)Nc1ccccc1OCC(=O)NCCC1=CCCCC1	i	i	i	i	-8	-1.2	/	/	/	/
CC1CCN(CCCNC(=O)c2ccc3c(=O)n(Cc4ccc(Cl)cc4)c(=S)[nH]c3c2)CC1	i	7*	i	i	-44	0.05	0	0.48	i	i
Clc1cc(Br)ccc1OCCCNCc1ccccc1	i	7*	i	i	-11	-10*	68*	0.47	90%*	i
CSc1nc(Cl)c(Cc2ccc(OCC(C)C)cc2)c(N2CCOCC2)n1	i	8*	i	i	-8	-1.6	110*	0.4	103%*	136%*	KCNQ1 ephys val=i
Cc1cc(C(=O)CSc2nc3ccc(Cl)cc3[nH]2)c(C)n1CC1CCCO1 (centres undefined)	i	8*	i	i	-17	-1	126*	0.47	109%*	121%*	KCNQ1 ephys val=i
CCOC(=O)N1CCN(c2nc(-c3ccccc3)c3cc(C)ccc3n2)CC1	i	i	i	i	-8	-1.4	/	/	/	/
SMILES	KCNK9 block	KCNQ1 inh	KCNQ1 act	KCNK3 block	hERG rescue	Kir21 block	KCNQ1 block val	CHO KCNQ1 ctr	KCNQ2 inh	KCNQ1 KCNE1 spec	others
Cc1ccc(OCC(O)CN2CCC(Cc3ccccc3)CC2)c(C)c1 (centres undefined)	i	7*	i	i	-17	-4.6*	31*	0.44	76%*	63%*
CC1(C(=O)O)CCC(C(=O)Nc2ccc(S(N)(=O)=O)cc2)C1(C)C (centres undefined)	i	i	i	i	-8	0.7	/	/	/	/
COc1ccccc1NC(=O)Cc1coc2cc(C)ccc12	i	i	i	i	-6	-3.5	/	/	/	/
COc1ccc(NC(=O)c2cc(-c3cccnc3)nc3ccc(C)cc23)cc1OC	/	/	/	i	/	/	/	/	/	/
Nc1nc(Cl)nc2c1ncn2C1CC(O)C(CO)O1 (centres undefined)	i	i	i	i	-3	-0.84	/	/	/	/
O=C(Nc1ccc([N+](=O)[O-])cn1)c1cc(-c2cccc(Br)c2)nc2ccccc12	i	i	i	i	-23	-0.75	/	/	/	/
CCCn1c2c(c(O)c(C(=O)Nc3ccc(OC)cc3)c1=O)CCCC2	i	7*	i	i	-8	0.11	94*	0.44	78%*	104%*	KCNQ1 ephys val=i
CCOc1ccc(NC(=S)Nc2ccc(OC(F)(F)F)cc2)cc1	i	7*	i	i	-3	0.42	0	0.55	i	i
